Hits are enriched below; roughly 3.8% of the tested compounds scored in any of these assays.
RGS4 act = potentiators or activators of RGS4. HEK293 M3R/inducible RGS4, carbachol calcium flux Fluo4; active compounds read low. B-score at 10 µM. actives 0.92% (n = 310,000);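 active = B-score of the integrated calcium signal more than 4 SD below the library mean, with starting fluorescence not abnormally high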;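 also: negative B-score means reduced calcium response which marks RGS4 activation or potentiation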
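Assay system: HEK293 FlpIn-TREx cells, stable M3R, doxycycline-inducible RGS4 / Probe or stimulus: carbachol, ECmax concentration / Times: overnight RGS4 induction, 30 min dye load 37 °C, 20 min compound RT / Signal: kinetic calcium fluorescence imaging with Fluo4-AM dye, 2 µM / Measure: Agonist-evoked peak-minus-minimum fluorescence over baseline, integrated ratio, B score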
MrgX1 antagonist = antagonists of human MrgX1 receptor; Q96LB2; MRGX1-HEK293 calcium flux, Fluo-4, BAM8-22 antagonism; active compounds read low; B-score at 10 µM; actives 1.3% (n = 310,000); AID 588676;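 active = calcium-response B-score plate-corrected more than 3 library SD below zero, starting fluorescence within 5 deviations, no agonist response on first addition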;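 also: peak minus trough fluorescence over baseline after final BAM8-22 challenge near maximal dose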
Target sequence (Q96LB2 whole entry, looked up): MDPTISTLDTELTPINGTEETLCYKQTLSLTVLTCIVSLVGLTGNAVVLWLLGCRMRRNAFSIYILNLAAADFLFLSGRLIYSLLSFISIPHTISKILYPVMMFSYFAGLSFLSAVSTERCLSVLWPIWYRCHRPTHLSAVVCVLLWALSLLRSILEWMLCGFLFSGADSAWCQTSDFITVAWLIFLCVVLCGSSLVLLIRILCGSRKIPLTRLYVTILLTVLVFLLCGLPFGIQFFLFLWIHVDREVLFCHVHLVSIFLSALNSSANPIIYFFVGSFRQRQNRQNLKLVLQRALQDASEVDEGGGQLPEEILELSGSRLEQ
MrgX1 PAM = allosterically activates human MrgX1 receptor signaling. Q96LB2. MrgX1-HEK293, Fluo-4 calcium flux, FDSS; active compounds read high. B-score at 10 µM. actives 0.63% (n = 310,000). AID 588675;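 active = plate-corrected calcium response at least 3 library SD above typical, normal starting fluorescence, not activating the receptor alone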;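 also: compound read alongside a low EC10 to EC30 dose of BAM8-22 agonist; peak minus trough fluorescence over baseline measured at the second addition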
Lipid droplet = modulators of hepatic lipid droplet formation; AML12 mouse hepatocytes, oleate lipid droplets, BODIPY imaging; inhibition, % at 6.5 µM; actives 0.4% (n = 240,000);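 active = lipid droplet intensity inhibited by at least 50%, with more than 500 cells counted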
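System: AML12 hepatocytes (mouse). Probe or stimulus: oleic acid at 100 µM to induce lipid droplet formation. Times: overnight treatment with compound plus oleate. Detection: Image-based BODIPY and DAPI two-channel analysis. Evaluation: percent inhibition of filter-corrected integrated lipid droplet intensity per well.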
RGS4 block = human RGS4 inhibition. P49798. HEK293 M3R/RGS4 inducible, Fluo-4 calcium flux; active compounds read high; triggered by carbachol at its EC20. actives 0.45% (n = 310,000). B-score at 10 µM;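 active = B-score, a plate-corrected calcium signal, over three deviations above library mean, with baseline fluorescence within five deviations of library mean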;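 also: RGS4 expression induced by doxycycline in cells with stable M3 receptor; B-score is computed from the integrated fluorescence ratio over baseline after carbachol; higher B-score means a larger calcium signal and so more RGS4 inhibition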
Target sequence (P49798 whole entry, looked up): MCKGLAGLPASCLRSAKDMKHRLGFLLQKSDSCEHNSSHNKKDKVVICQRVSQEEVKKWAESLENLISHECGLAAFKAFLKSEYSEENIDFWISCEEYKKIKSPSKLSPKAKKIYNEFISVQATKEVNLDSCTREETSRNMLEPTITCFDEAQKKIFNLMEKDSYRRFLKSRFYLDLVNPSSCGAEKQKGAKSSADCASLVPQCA
MrgX1 ag = activates human MrgX1 receptor signaling; MrgX1-HEK293 cells, Fluo-4 calcium fluorescence, agonist mode; active compounds read high; B-score at 10 µM; actives 0.44% (n = 310,000);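 active = calcium response B-score plate-corrected fluorescence ratio at least 3 library SD, with starting fluorescence B-score inside 5 SD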
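Material – MrgX1-expressing HEK293 cells · Input – 15,000 cells seeded per well · Dosing – compound as first of three additions · Times – overnight seeding, then 1 h dark dye loading · Measured by – kinetic Fluo-4 NW fluorescence of intracellular calcium · Read-out – B-scored fluorescence response ratio · Benchmarks – positive and negative control wells on each plate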
Of the large screens only hits and unclear results are named; the others gave an inactive call.

Fc1ccc(Br)cc1C1C=C(c2ccc(Br)cc2)Nc2ncnn21 (configuration not stated)	none
O=C(Cn1cncn1)NCc1cc(F)ccc1F	none
Cn1cccc1/C=N\NC(=O)C1COc2ccc(C(C)(C)C)cc2O1 (configuration not stated)	MrgX1 PAM 8.09
COc1ccccc1Oc1ccc(S(=O)(=O)N2CCCC2)cc1	MrgX1 antagonist -6.1
CCCC1(c2ccccc2)NC(=O)N(CC(=O)c2[nH]c(C)c(C(=O)OCC)c2C)C1=O (configuration not stated)	none (no result: Lipid droplet)
CC(C)CSC1=NSC2=NC(=O)/C(=C\c3ccccc3)C(=N)N12	MrgX1 ag 27
CC12CCC(C/C1=N\OC(=O)c1ccc(F)cc1)C2(C)C (configuration not stated)	MrgX1 PAM 8.4
CCN(Cc1ccccc1)S(=O)(=O)c1ccc(C(=O)N(CCCN(C)C)c2nc3c(C)c(C)ccc3s2)cc1	MrgX1 antagonist -6.7 (no result: Lipid droplet)
CC(/C=C1\SC(=S)N(NS(=O)(=O)c2ccccc2)C1=O)=C\c1ccccc1	MrgX1 antagonist -8.8
O=C(CCc1nnc(CCCCc2ccccc2)o1)NCCN1CCOC1=O	MrgX1 antagonist -5.3
O=C(CSc1nnc(-c2cccnc2)n1Cc1ccco1)N1c2ccccc2Sc2ccccc21	MrgX1 antagonist -4.5 (no result: RGS4 act, RGS4 block)
COc1ccc(-c2cnc3nc[nH]c(=O)c3n2)cc1	none
CCOC(=O)c1ccc2ncc(C(=O)OCC)c(Nc3ccc(N4CCOCC4)cc3)c2c1	RGS4 act -7.5
O=c1cc(-c2ccccc2Cl)oc2c(NS(=O)(=O)c3cc(Cl)cc(Cl)c3O)ccc(O)c12	MrgX1 ag 40.4
COc1ccc(NC(=O)CN(C)C(=O)c2cc(-c3ccc(Cl)cc3)nc3ccccc23)cc1	RGS4 act -8 (no result: Lipid droplet)
O=C(NN1C(=O)c2ccccc2NC1c1ccoc1)c1ccc([N+](=O)[O-])cc1 (configuration not stated)	MrgX1 antagonist -4.6
COc1ccc2cc(/C=C3\SC(=S)NC3=O)c(N3CCOCC3)nc2c1	MrgX1 antagonist -6.92
O=C(N/N=C/c1cc(Cl)ccc1O)c1ccncc1	MrgX1 antagonist -5.1
COc1cccc(CC(=O)NCC2COc3ccccc3O2)c1OC (configuration not stated)	none (no result: Lipid droplet)
Cc1ccc(NC(=O)C2CCCN2C(=O)c2cccs2)c(C)c1 (configuration not stated)	none
COc1ccc(CCNC(=O)/C=C/c2ccco2)cc1OC	none (no result: Lipid droplet)
CC1(C)CC(c2nc(-c3ccc(Cl)cc3)cs2)CCS1 (configuration not stated)	MrgX1 PAM 8.7 (no result: Lipid droplet)
NNC(=O)CNC(=O)CNS(=O)(=O)c1ccccc1	none
O=[N+]([O-])c1ccc(-n2nncc2-c2ccccc2)cc1	none
COCCC(=O)N1CCCC(C(=O)c2ccc(C(F)(F)F)cc2)C1 (configuration not stated)	none
Cc1cc(C)n(C(=O)C23CC4CC(CC(C4)C2)C3)n1	none
Cc1ccc(-n2cccc2/C=C2/C(=N)N3C(=NC2=O)SN=C3S(C)(=O)=O)cc1Cl	none (no result: RGS4 act, RGS4 block)
COC(=O)c1ccc(CN2CCC(CO)(CCOc3ccccc3)CC2)cc1	RGS4 act -7
C=CCSc1nc2c(c(C3CC=CCC3)c1C#N)CCC2 (configuration not stated)	none
CCN(CC(=O)Nc1c(F)cccc1F)C(=O)c1ccc(N2CCCCC2)c([N+](=O)[O-])c1	MrgX1 antagonist -4.64
Cc1ccccc1-c1nc(CS(=O)CC(=O)NCc2ccccc2)c(C)o1 (configuration not stated)	none (no result: Lipid droplet)
COc1ccc(CCC(=O)N(C)CC(=O)Nc2cc(C)ccc2C)cc1	none
CCc1ccc(N(CC(=O)NCc2ccco2)C(=O)CCC(=O)Nc2nccs2)cc1	none
C#CCOCCOCCOCCNc1nc(N2CCN(C(=O)CCCCCCCCCCNC(=O)[C@H](CCCCN)n3cc(CCO)nn3)CC2)nc(N2CCN(C(=O)CCCCCCCCCCNC(=O)[C@H](CCCN=C(N)N)n3cc(C[C@@H](C)CC)nn3)CC2)n1	MrgX1 ag 153 (no result: RGS4 act, Lipid droplet, RGS4 block)
CC(C)N(C)Cc1nnnn1CC(=O)N(C)Cc1cccc(Cl)c1	none
COc1cccc(N2CCc3c(C)nc4ccc(Cl)cc4c32)c1	RGS4 act -7.5
O=C(NCCC1CCCCN1S(=O)(=O)c1ccccc1)C(=O)NCc1cccnc1 (configuration not stated)	none (no result: Lipid droplet)
COc1cc(OC)cc(C(=O)NCCc2ccc(OC)c(OC)c2)c1	none (no result: Lipid droplet)
COC(=O)Cn1cc(C(=O)C(C)(C)C)c2ccccc21	none
Cc1cc(/C=N\NC(=O)CC(=O)NC2CCCCC2)c(C)n1-c1cccc(Cl)c1Cl	MrgX1 antagonist -6.3
CCCCN(C(=O)CSc1n[nH]c(-c2ccc(C)cc2)n1)c1c(N)n(CCCC)c(=O)[nH]c1=O	none (no result: Lipid droplet)
CC(=O)N/N=C/c1ccc(OCCOc2ccc(Br)cc2)cc1	none
COc1ccccc1C(=O)NC(=S)Nc1ccc(NC(=O)c2ccco2)cc1	none
Nc1c(S(=O)(=O)c2cccc(Cl)c2)c2nc3ccccc3nc2n1/N=C/c1ccc(O)c(O)c1	RGS4 block 16 (no result: Lipid droplet)
C#CCOCCOCCOCCNc1nc(N2CCN(C(=O)CCCCCCCCCCNC(=O)Cn3cc(CCCCCN)nn3)CC2)nc(N2CCN(C(=O)CCCCCCCCCCNC(=O)[C@H]([C@@H](C)CC)n3cc(CCCCCN)nn3)CC2)n1	MrgX1 ag 51 (no result: RGS4 act, Lipid droplet, RGS4 block)
O=C(CSc1nnc(COc2ccc(Cl)cc2)o1)NC1CCCCC1	none (no result: Lipid droplet)
CCN(Cc1ccccc1)S(=O)(=O)c1ccc(C(=O)N(CCCN(C)C)c2nc3cc4c(cc3s2)OCO4)cc1	RGS4 act -7.5
CCCCN(CC)S(=O)(=O)c1ccc(C(=O)Nc2nnc(-c3cccs3)o2)cc1	MrgX1 ag 33
CCOc1ccc(S(=O)(=O)c2cn(C)c3cc(OC)c(OC)cc3c2=O)cc1	none
C#CCN(C)CC/C=C1\c2ccccc2CSc2ccccc21	RGS4 act -8.7
Cc1ccc(/C=C2/NC(=O)N(Cc3ccccc3F)C2=O)s1	MrgX1 antagonist -7.5
Cc1cccc2cc(/C=C/C(=O)c3ccco3)c(Cl)nc12	none
CC(=O)Nc1cccc(-c2csc(Nc3ccc(Cl)cn3)n2)c1	none
Cc1cc(O)c2c(c1)C(=O)c1cc(O)cc(O)c1C2=O	none (no result: Lipid droplet)

Screening data deposited in PubChem by several laboratories.
